# Rows were chosen to be rich in hits. Some 2% of all compounds tested hit in one or more screens of this group.
# NS3 helicase inh: inhibitors of HCV NS3 helicase, primary screen, biochemical, Cy5 molecular beacon fluorescence; Hepatitis C virus NS3 helicase; inhibition, % at 10.9 µM; NS3 helicase DNA unwinding; 290,000 compounds, 0.56% hits;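 active = inhibition above the mean of all tested compounds plus 3 SD, set per campaign, cut at about 35% in these data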;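 also: 0% = DMSO wells and 100% = thioflavine S control wells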
#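 Material: hepatitis C virus NS3 helicase domain fragment enzyme; measured by: Cy5 fluorescence, 0 and 60 min reads; control set: DMSO and thioflavine S; incubation: 60 min unwinding reaction at 25 °C after ATP addition; read-out basis: % inhibition from 60/0 min fluorescence ratio, DMSO 0%, thioflavine S 100%; repeats: singlicate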
# HCV core dimer: inhibitors of HCV core protein dimerization, primary screen, biochemical, TR-FRET, high-throughput; TR-FRET GST/Flag-core106 dimerization, 1536-well; inhibition, % at 5 µM; 300,000 compounds, 0.33% hits;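 active = inhibition above the mean of all tested compounds plus 3 SD, set per screening campaign, cut at about 45% in these data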
#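 System: GST/Flag-tagged HCV core106 proteins. Incubation: compound-protein-antibody incubation 4 h at 22.5 °C. Technique: HTRF with 340 nm excitation, 617/671 nm emission. Medium: KF-containing HEPES buffer, pH 7.45, DTT, CHAPS, BSA. Read-out: inhibition (%) from 671 over 617 nm ratio. Also added: Eu(K)-anti-GST 90 ng/mL plus XL665-anti-Flag 1 µg/mL.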
# eIF4H FP inh: human eIF4H binding inhibitors, primary screen, translation initiation inhibitor project, biochemical, uHTS, fluorescence polarization | eIF4H fluorescence polarization binding assay | Eukaryotic translation initiation factor 4H (Homo sapiens), Q15056 | AID 2012, 2009 | inhibition, % at 35 µM | 290,000 compounds, 0.94% hits; call rule not given here;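 also: calls also rest on retests at 20 µM and on dose response follow-up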
# MLLE-PAM2 inh: inhibitors of PABP1 MLLE–PAM2 peptide binding, primary screen, biochemical, fluorescence polarization, FITC-PAM2, GST-MLLE; Polyadenylate-binding protein 1 (Homo sapiens), P11940; inhibition, % at 20 µM; 360,000 compounds, 0.36% hits; in the data active = inhibition above about 35%, passing the limit was not always enough;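 also: plate controls were DMSO wells with GST-MLLE for no effect and wells lacking GST-MLLE protein for full effect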
# PABP polyA inh: PABP poly(A) RNA binding inhibitors, primary screen, biochemical, fluorescence polarization, uHTS; Polyadenylate-binding protein 1 (Homo sapiens), P11940; inhibition, % at 35 µM; 290,000 compounds, 1% hits; AID 2014, 2009; call rule not given here;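 also: calls also rest on retests at 20 µM and on dose response follow-up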
# DNA FID counter-1: compounds displacing fluorescent DNA intercalator, primary screen, artefact control for HCV NS3 helicase inhibitor project, biochemical, FID fluorescence; DNA fluorescent intercalator displacement; AID 1845, 2009; inhibition, % at 7.9 µM; 290,000 compounds, 0.17% hits;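 also: 0% = vehicle and 100% = reference compound; higher means more ethidium bromide displaced from hairpin DNA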
# NS3 hel confirm: HCV NS3 helicase inhibitors, retest, confirmation, biochemical, Cy5 molecular beacon fluorescence, triplicate. shares compounds with NS3 helicase inh. NS3 helicase DNA unwinding. inhibition, % at 10.9 µM. 1,600 compounds, 31% hits. AID 1943, 2009;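 active = inhibition above the mean of all tested compounds plus 3 SD, cutoff set per campaign, cut at about 36% in these data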
# DNA FID counter-2: compounds displacing fluorescent DNA intercalator, artefact control for HCV NS3 helicase inhibitor project, biochemical, FID fluorescence, triplicate | shares compounds with NS3 helicase inh | DNA fluorescent intercalator displacement | inhibition, % at 7.9 µM | 1,600 compounds, 4% hits | AID 1945, 2009;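 also: 0% = vehicle and 100% = reference compound; higher means more displacement of ethidium bromide from the DNA hairpin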
# * hit, by the source's call; ? = inconclusive; . = not tested or not shown; + = active, no number. Rule as the data show it, unless noted: active = inhibition above about 37%; inactive = the rest.
SMILES,NS3 helicase inh,HCV core dimer,eIF4H FP inh,MLLE-PAM2 inh,PABP polyA inh,DNA FID counter-1,NS3 hel confirm,DNA FID counter-2
COc1ccc(S(=O)(=O)/N=C2/NC(=O)/C(=C\c3ccco3)S2)cc1,37*,-8,90,13,-9,-23,60*,6
COc1ccc2nc(N3C(=O)C(O)=C(C(=O)c4ccco4)C3c3ccc(OC)c(OC)c3)sc2c1 (centres undefined),.,.,.,-7,.,.,.,.
COc1ccccc1-c1csc(C(O)c2cccc(Cl)c2)n1 (centres undefined),.,.,.,-6,.,.,.,.
CC[n+]1c(/C=C(\C)Nc2ccccc2)sc2ccccc21,-2,2,-7,6,6,-4,.,.
O=S(=O)(O)c1nc2ccccc2n1Cc1cccc2ccccc12,43*,3,2,.,6,-27,62*,-21
CCCCn1c(N)c(N(CC)C(=O)c2cc(S(=O)(=O)N3CCCCCC3)ccc2OC)c(=O)[nH]c1=O,.,-8,.,0,.,.,.,.
CN1CCN([C@H]2CS(=O)(=O)N[C@@H]2COCc2ccccc2)CC1,.,.,.,-10,.,.,.,.
COc1ccccc1CNC(=O)c1cc(-c2ccccc2C)n(CC2CC(c3cccc([N+](=O)[O-])c3)=NO2)n1 (centres undefined),.,35,.,0,.,.,.,.
C=CCOC(=O)c1[nH]c2c(c1C)C(=O)CC(c1ccco1)C2 (centres undefined),39*,28,?,.,1,-12,-4,6
COc1ccc([C@H]2CC(=O)C=C(c3ccc(OC)c(F)c3)C2)cc1,.,.,.,-10,.,.,.,.
CCCCNC(=O)c1cn(CC)c2cc(N3CCN(C)CC3)c(F)cc2c1=O,-8,5,3,-12,-2,11,.,.
COc1ccc(C2(CNC(=O)/C=C/c3ccco3)CCCC2)cc1OC,38*,23,4,6,-5,-45,-1,-55
O=C(O)CCn1c(SCCOc2ccccc2)nc2ccccc21,41*,-19,-2,-7,-6,-36,-17,-2
Cc1ccc(-c2nc(Nc3cccc(O)c3)c3ccccc3n2)cc1,-25,4,-1,8,-4,12,.,.
N=C1/C(=C\c2ccc(SCc3ccco3)o2)C(=O)N=C2SC=NN12,53*,2,?,9,?,-2,63*,-1
O=C(O)c1cc([N+](=O)[O-])cc([N+](=O)[O-])c1N1CCN(c2cccc(C(F)(F)F)c2)CC1,42*,.,0,-4,-8,-3,55*,-17
O=C1/C(=C/c2ccco2)SC(=S)N1C1CCS(=O)(=O)C1 (centres undefined),38*,21,99,35,+,-18,-26,0
O=C(COC(=O)CN1C(=O)c2ccccc2C1=O)Nc1cccc(F)c1,.,.,.,5,.,.,.,.
Cc1ccc(-c2c3c(nc4sc(C(N)=O)c(N)c24)CCCC3)o1,16,-7,54,7,10,-5,.,.
CC(C)N1CCCC(C)(C(=O)Nc2nccc3ccccc23)C1 (centres undefined),.,.,.,13,.,.,.,.
O=C(O)c1ccccc1C(=O)N1N=C2/C(=C/c3cccc([N+](=O)[O-])c3)CCCC2C1c1cccc([N+](=O)[O-])c1 (centres undefined),29,34,24,7,-20,-22,.,.
CC(=O)Nc1ccc(S(=O)(=O)NNC(=O)COc2ccc(C)cc2)cc1,1,-10,5,-4,-6,-4,.,.
CC(C)CSc1oc(-c2ccco2)nc1S(=O)(=O)c1ccccc1,40*,9,3,-141,-1,-23,-23,-27
CC1CCc2c(sc(NC(=O)CSc3nnc(-c4ccccc4)o3)c2C#N)C1 (centres undefined),47*,1,4,11,-14,-11,1,6
CCOC(=O)CC(=O)CSc1nc(N)c(C#N)c(-c2ccc(F)cc2)c1C#N,57*,4,62*,-3,64*,-4,-3,5
SMILES,NS3 helicase inh,HCV core dimer,eIF4H FP inh,MLLE-PAM2 inh,PABP polyA inh,DNA FID counter-1,NS3 hel confirm,DNA FID counter-2
CN(Cc1cnn(Cc2ccccc2)c1)C(=O)CN=C1NS(=O)(=O)c2ccccc21,.,.,.,6,.,.,.,.
CC(=O)OC(C(=O)Nc1ccccc1C)C(OC(C)=O)C(OC(C)=O)C(OC(C)=O)C(=O)Nc1ccccc1C (centres undefined),6,.,.,.,.,0,.,.
O=c1c2ccccc2sn1-c1cccc(Cl)c1,.,.,.,22,.,.,.,.
CCOc1ccc(/C=C2\SC(=S)N(NS(=O)(=O)c3ccccc3)C2=O)cc1OC,42*,1,-2,6,4,-26,79*,5
COc1cc(/C=N/NC(=O)Cc2ccccc2)cc([N+](=O)[O-])c1O,3,-13,-9,-9,8,-2,.,.
CCn1c(C)nc2cc(N)ccc21,4,-4,12,5,16,23,.,.
CCOC(=O)CC(=O)CSc1nc(-c2ccc3c(c2)OCO3)cc(C(F)(F)F)c1C#N,37*,-24,?,5,82*,-7,-2,1
CCOc1ccccc1NC(=O)C(=O)CC(=O)c1ccc(OC)cc1,37*,-38,9,-18,4,-14,-33,-1
Cc1cccc(NC(=O)CSc2nnc(-c3ccco3)c(-c3ccco3)n2)c1C,52*,11,91*,33,62*,-11,77*,23
O=C(CSc1ccc(Br)c2cccc(Cl)c12)Nc1ccc(S(=O)(=O)Nc2nccs2)cc1,38*,4,63,4,7,-19,38*,8
CCOc1ccc(NCC(=O)N/N=C/C=C/c2ccccc2)cc1,-11,21,-1,-22,1,-10,.,.
CC(=O)c1ccc2c(c1)C1C=CCC1C(C(=O)O)N2 (centres undefined),51*,.,101*,18,89*,-13,90*,1
CCN(CC)CCn1cnc2c([nH]c3cccc(OC)c32)c1=O,42*,-2,-8,16,4,-9,-16,2
COc1cccc(Cn2cc(C)cc(NC(=O)NCc3ccccc3)c2=O)c1,40*,3,4,-8,-5,-29,-3,-15
Cc1ccc(S(=O)(=O)Nc2cc(C(=O)O)ccc2N2CCCCC2)cc1,75*,8,-2,14,6,-40,17,-39
CCOC(=O)C1=C(N)n2c(s/c(=C/c3ccco3)c2=O)=C(C(=O)OC)C1c1ccco1 (centres undefined),41*,17,83*,3,81*,-20,-3,9
COC(=O)c1ccc2nc(-c3ccc(C#N)cc3)c(Cc3cccc(F)c3)n2c1,.,.,.,12,.,.,.,.
O=C(C=Cc1ccco1)c1ccc([N+](=O)[O-])cc1,.,.,.,-2,.,.,.,.

# High-throughput results: PubChem, several laboratories
